Assay results: PMC11399684 (Saudi Pharmaceutical Journal : SPJ, 2024)
Blank lines part the entries; values can stand above or below the molecule they belong to.

How the values were obtained:
[1] = Plasma pharmacokinetic study; assay type: in vivo, male Wistar rats; settings: drug delivered by MPG2 (MPG2ER), intraperitoneal
Summary of the method: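 Male Wistar rats (200 ± 50 g), fasted, got a single intraperitoneal dose of the dendrimer formulation at 10 mg/kg drug equivalent in 5 % v/v DMSO, with 4 rats per time point. Retro-orbital blood (0.5 ml) was drawn at 0.5–96 h and centrifuged for 10 min at 12000 rpm, 4 °C. Plasma underwent single-step protein precipitation and HPLC at 254 nm. Parameters came from non-compartmental analysis.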

[2] = Tissue distribution study; assay type: in vivo, male Wistar rats; settings: for AUCtol / AUMC / Cl: after MPG2ER 10 mg/kg i.p.; for Cmax / MRT / Tmax / half-life: male, Wistar, rat, ip, 10 mg/kg
Summary of the method: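 Male Wistar rats (200 ± 50 g), fasted, were dosed intraperitoneally with the formulation at 10 mg/kg drug equivalent in 5 % v/v DMSO, with 4 rats per time point. At 0.5, 1, 2, 4, 6, 12, 24, 48, 72 and 96 h, rats were killed by cervical dislocation. Excised tissues were homogenised, protein-precipitated in a single step and assayed for drug by HPLC.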

Duration of sustained release in plasma [1]: up to 96 hrs
AUCtol ([2]; Brain): 124±1.660 (μg/mL)*hr
AUMC ([2]; Brain): 3245±73.69 (μg/mL)*hr
Cl ([2]; Brain): 0.08064±0.001 (μg/kg)/((μg/mL)/hr
AUCtol ([2]; Heart): 132.1±1.150 (μg/mL)*hr
AUMC ([2]; Heart): 4027 ±87.53 (μg/mL)*hr
Cl ([2]; Heart): 0.07601±0.003 (μg/kg)/((μg/mL)/hr
AUCtol ([2]; Kidney): 121.2±0.164 (μg/mL)*hr
AUMC ([2]; Kidney): 3190±6.976 (μg/mL)*hr
Cl ([2]; Kidney): 0.08248±0.001 (μg/kg)/((μg/mL)/hr
AUCtol ([2]; Liver): 97.88±1.146 (μg/mL)*hr
AUMC ([2]; Liver): 2959±32.860 (μg/mL)*hr
Cl ([2]; Liver): 0.1075±0.008 (μg/kg)/((μg/mL)/hr
AUCtol ([2]; Lymph Node): 96.33±0.190 (μg/mL)*hr
AUMC ([2]; Lymph Node): 3143±75.49 (μg/mL)*hr
Cl ([2]; Lymph Node): 0.1038±0.002 (μg/kg)/((μg/mL)/hr
AUCtol ([2]; Spleen): 88±2.205 (μg/mL)*hr
AUMC ([2]; Spleen): 2799±81.109 (μg/mL)*hr
Cl ([2]; Spleen): 0.1156±0.002 (μg/kg)/((μg/mL)/hr
Cmax ([2]; brain): 6653 ± 35 ng/mL
MRT ([2]; brain): 26.2 ± 0.284 h
Tmax ([2]; brain): 6 h
half-life ([2]; brain): 13.53 ± 0.088 h
Cmax ([2]; heart): 4674 ± 25 ng/mL
MRT ([2]; heart): 30.3 ± 1.28 h
Tmax ([2]; heart): 6 h
half-life ([2]; heart): 19.3 ± 0.598 h
Cmax ([2]; kidney): 5342 ± 20 ng/mL
MRT ([2]; kidney): 27.3 ± 1.02 h
Tmax ([2]; kidney): 6 h
half-life ([2]; kidney): 17.52 ± 0.0127 h
Cmax ([2]; liver): 5980 ± 83 ng/mL
MRT ([2]; liver): 30.7 ± 0.384 h
Tmax ([2]; liver): 6 h
half-life ([2]; liver): 16.9 ± 1.09 h
Cmax ([2]; lymph node): 3440 ± 48 ng/mL
MRT ([2]; lymph node): 32.63 ± 0.113 h
Tmax ([2]; lymph node): 6 h
half-life ([2]; lymph node): 21 ± 0.054 h
Cmax ([2]; spleen): 4580 ± 69 ng/mL
MRT ([2]; spleen): 32.1 ± 1.65 h
Tmax ([2]; spleen): 6 h
half-life ([2]; spleen): 21.9 ± 0.25 h
Compound: O=C1Nc2ccc(Cl)cc2[C@@](C#CC2CC2)(C(F)(F)F)O1 [EFV, efavirenz]

Compound: CC(C)c1nc(CN(C)C(=O)N[C@H](C(=O)N[C@@H](Cc2ccccc2)C[C@H](O)[C@H](Cc2ccccc2)NC(=O)OCc2cncs2)C(C)C)cs1 [RTV, ritonavir]
Duration of sustained release in plasma [1]: ≤ 72 h
AUCtol ([2]; Brain): 9.25±2.074 (μg/mL)*hr
AUMC ([2]; Brain): 97.42± 68.213 (μg/mL)*hr
Cl ([2]; Brain): 0.270± 0.008 (μg/kg)/((μg/mL)/hr
AUCtol ([2]; Heart): 18.34±1.190 (μg/mL)*hr
AUMC ([2]; Heart): 285.923± 47.303 (μg/mL)*hr
Cl ([2]; Heart): 0.136± 0.032 (μg/kg)/((μg/mL)/hr
AUCtol ([2]; Kidney): 29.27±1.620 (μg/mL)*hr
AUMC ([2]; Kidney): 641.30± 73.625 (μg/mL)*hr
Cl ([2]; Kidney): 0.087± 0.036 (μg/kg)/((μg/mL)/hr
AUCtol ([2]; Liver): 14.51±2.024 (μg/mL)*hr
AUMC ([2]; Liver): 240.78± 26.201 (μg/mL)*hr
Cl ([2]; Liver): 0.172± 0.012 (μg/kg)/((μg/mL)/hr
AUCtol ([2]; Lymph Node): 25.07±1.305 (μg/mL)*hr
AUMC ([2]; Lymph Node): 421.67± 81.067 (μg/mL)*hr
Cl ([2]; Lymph Node): 0.085± 0.007 (μg/kg)/((μg/mL)/hr
AUCtol ([2]; Spleen): 25.82±0.934 (μg/mL)*hr
AUMC ([2]; Spleen): 464.21± 27.094 (μg/mL)*hr
Cl ([2]; Spleen): 0.091± 0.043 (μg/kg)/((μg/mL)/hr
Cmax ([2]; brain): 790 ± 32 ng/mL
MRT ([2]; brain): 10.5 ± 1 h
Tmax ([2]; brain): 4 h
half-life ([2]; brain): 6.67 ± 0.792 h
Cmax ([2]; heart): 2400 ± 15 ng/mL
MRT ([2]; heart): 15.6 ± 1.93 h
Tmax ([2]; heart): 4 h
half-life ([2]; heart): 13.4 ± 0.45 h
Cmax ([2]; kidney): 2490 ± 55 ng/mL
MRT ([2]; kidney): 21.9 ± 0.761 h
Tmax ([2]; kidney): 4 h
half-life ([2]; kidney): 14.7 ± 0.652 h
Cmax ([2]; liver): 2890 ± 21 ng/mL
MRT ([2]; liver): 16.6 ± 0.272 h
Tmax ([2]; liver): 4 h
half-life ([2]; liver): 10.9 ± 0.325 h
Cmax ([2]; lymph node): 2030 ± 42 ng/mL
MRT ([2]; lymph node): 16.3 ± 0.937 h
Tmax ([2]; lymph node): 4 h
half-life ([2]; lymph node): 12.9 ± 1.09 h
Cmax ([2]; spleen): 2130 ± 24 ng/mL
MRT ([2]; spleen): 18 ± 1 h
Tmax ([2]; spleen): 4 h
half-life ([2]; spleen): 13 ± 1.02 h
